Our source for the inhibition, viability and Activity values is ChEMBL document CHEMBL4041534, “Treatment of Sepsis Pathogenesis with High Mobility Group Box Protein 1-Regulating Anti-inflammatory Agents” (J Med Chem, 2017).

Data set [1] deals with T1, High mobility group protein B1 (Mus musculus) (UniProt P63158).
T1 sequence (whole entry): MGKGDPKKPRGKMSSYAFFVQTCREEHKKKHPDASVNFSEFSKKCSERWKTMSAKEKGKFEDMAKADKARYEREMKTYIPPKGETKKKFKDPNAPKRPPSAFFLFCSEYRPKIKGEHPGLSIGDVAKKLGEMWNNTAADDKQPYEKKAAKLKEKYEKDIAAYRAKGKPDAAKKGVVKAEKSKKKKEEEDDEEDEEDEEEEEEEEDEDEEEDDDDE
Put plainly: Inhibition of HMGB1 translocation from nucleus to cytosol in LPS-stimulated mouse RAW264.7 cells assessed as inhibition of NO release at 10 uM measured after 24 hrs by Griess assay relative to control. Put shortly: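 Raw264.7 cells, seeded 1 day earlier, were moved to serum-free DMEM and exposed to 100 ng/mL LPS with 10 μM compound for 24 h. Supernatant NO was measured with Griess reagent (sulfanilamide/N-(1-naphthyl)ethylenediamine/phosphoric acid) at room temperature, absorbance 548 nm. Inhibition was set against LPS+DMSO wells, blank-corrected, with four control wells. At least three independent experiments.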

The nature of data set [2]: Cytotoxicity against mouse RAW264.7 cells assessed as cell viability at 10 uM in presence of LPS measured after 24 hrs by WST assay relative to control. The format is cell-based. Particulars: read-out: Activity. Put shortly: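 Raw264.7 cells, seeded 1 day earlier, were washed into serum-free DMEM and given 100 ng/mL LPS plus compound (10 μM) for 24 h. After the supernatant was removed, wells were refilled with 10% FBS DMEM and WST reagent was added for 20 min at 37 °C. Absorbance was read at 450 nm, and viability is relative to vehicle. At least three independent experiments.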

Data set [3] relates to RAW264.7. Nature of the data set: Cytotoxicity against mouse RAW264.7 cells assessed as reduction in cell viability at >10 uM in presence of LPS measured after 24 hrs by WST assay. The format is cell-based. Conditions: raw264.7, 24 h.
Data set [4] has as its target T1, High mobility group protein B1 (Mus musculus). Put plainly: Inhibition of HMGB1 translocation from nucleus to cytosol in LPS-stimulated mouse RAW264.7 cells assessed as inhibition of TNF-alpha production at 10 uM measured after 4 hrs by ELISA relative to control. Put shortly: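 Raw264.7 cells in serum-free DMEM were treated with 100 ng/mL LPS and 10 μM compound (final). After 4 h, medium was diluted in 1% BSA/PBS and secreted TNF-α was quantified by ELISA against a standard curve of TNF-α protein. Inhibition is relative to control. At least three independent experiments.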

The target is the same in data set [5]. Put plainly: Inhibition of HMGB1 nuclear translocation in LPS-stimulated mouse RAW264.7 cells at 20 uM pretreated for 1 hr followed by LPS-induction measured after 2 hrs by Hoechst 33342/TRITC staining based immunofluorescence microscopic method. Put shortly:
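Raw264.7 cells on chambered coverglass were pretreated with 20 μM compound for 1 h, then given 500 ng/mL LPS for 2 h. Cells were fixed in 4% paraformaldehyde, permeabilized with methanol at −20 °C, blocked with 2% BSA, and stained with anti-HMGB1 plus TRITC secondary and Hoechst 33342. Imaged by deconvolution fluorescence microscopy. At least three independent experiments.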

Data set [6] shares this target. Put plainly: Inhibition of HMGB1 nuclear translocation in LPS-stimulated mouse RAW264.7 cells assessed as inhibition of IL-6 production at 10 uM pretreated for 1 hr followed by LPS-induction by Western blot analysis. In outline:
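Raw264.7 cells were pretreated with 10 μM compound for 1 h, then given 100 ng/mL LPS. IL-6 released into the culture medium was detected by Western blot with ECL chemiluminescence, DMSO as control. At least three independent experiments.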

Activity calls are given as the source filed them. No cut-off for these calls is given here.

As for `CC1(C)Oc2cc(O)ccc2C2C1=CCn1c(=O)n(-c3ccc(C(F)(F)F)cc3)c(=O)n12` (configuration not stated), the inhibition in data set [1] stood at 85%. Also, the viability at 24 h, 10 µM in data set [2] was found to be 106%. Further, the Activity result in data set [3] is “Toxic”.
Regarding `CC1(C)Oc2cc(O)ccc2C2C1=CCn1c(=O)n(-c3ccc(F)cc3)c(=O)n12` (configuration not stated), the inhibition in data set [1] was found to be 87%; in data set [4] it was 44%. Moreover, the viability at 24 h, 10 µM in data set [2] came out at 109%.
As for `CC1(C)Oc2cc(O)ccc2C2C1=CCn1c(=O)n(Cc3ccccc3)c(=O)n12` (configuration not stated), the inhibition in data set [1] came out at 70%. Further, the viability at 24 h, 10 µM in data set [2] was found to be 106%.
Regarding `CC1(C)Oc2cc(O)ccc2C2C1=CCn1c(=O)n(-c3ccccc3I)c(=O)n12` (configuration not stated), the inhibition in data set [1] was determined as 48%. Also, in data set [2], the viability at 24 h, 10 µM worked out at 109%.
In the case of `COc1ccccc1-n1c(=O)n2n(c1=O)C1C(=CC2)C(C)(C)Oc2cc(O)ccc21` (configuration not stated), in data set [1], the inhibition was found to be 66%. The viability at 24 h, 10 µM in data set [2] was found to be 115%.
Take `CCCCc1ccc(-n2c(=O)n3n(c2=O)C2C(=CC3)C(C)(C)Oc3cc(O)ccc32)cc1` (configuration not stated): the inhibition in data set [1] worked out at 99%. For the same molecule, the viability at 24 h, 10 µM in data set [2] worked out at 50%. In addition, the Activity result in data set [3] was “Toxic”.
In the case of `CC1(C)Oc2cc(O)ccc2C2C1C=Cn1c(=O)n(-c3ccccc3)c(=O)n12` (configuration not stated), in data set [1], the inhibition entry is “inactive”.
For `CC(=O)N1CCC2(CC1)Oc1cc(O)ccc1C1C2=CCn2c(=O)n(-c3ccccc3)c(=O)n21` (configuration not stated), the inhibition in data set [1] is 36%.
Regarding `CC1(C)Oc2cc(O)ccc2C2C1=CCn1c(=O)n(-c3ccc4c(c3)OCO4)c(=O)n12` (configuration not stated), the inhibition came to 92% in data set [1] and 46% in data set [4]. In addition, in data set [2], the viability at 24 h, 10 µM stood at 121%. Further, the inhibition result in data set [5] and in data set [6] was “Active” throughout.
`COc1ccc2c(c1)OC(C)(C)C1=CCn3c(=O)n(-c4ccccc4)c(=O)n3C12` (configuration not stated): in data set [1], the inhibition amounted to 44%.
Turning to `CC1(C)Oc2cc(O)ccc2C2C1=CCn1c(=O)n(-c3ccc(C(C)(C)C)cc3)c(=O)n12` (configuration not stated), the inhibition in data set [1] came out at 99%. Also, the viability at 24 h, 10 µM in data set [2] was found to be 105%. The Activity entry in data set [3] is reported as “Toxic”.
With `CC1(C)Oc2cc(O)ccc2C2C1CCn1c(=O)n(-c3ccccc3)c(=O)n12` (configuration not stated), the inhibition result in data set [1] is “inactive”.
Consider `COc1cccc(-n2c(=O)n3n(c2=O)C2C(=CC3)C(C)(C)Oc3cc(O)ccc32)c1` (configuration not stated), for which the inhibition in data set [1] was determined as 96%; in data set [4], 38%. Also, in data set [2], the viability at 24 h, 10 µM was determined as 118%.
Regarding `Cc1ccc(-n2c(=O)n3n(c2=O)C2C(=CC3)C(C)(C)Oc3cc(O)ccc32)cc1` (configuration not stated), the inhibition in data set [1] is 94%; in data set [4] it was 45%. In addition, the viability at 24 h, 10 µM in data set [2] came to 130%. Besides, the inhibition entry in data set [5] and in data set [6] was “Active” each time.
For `COc1ccc2c(c1)C1C(=CCn3c(=O)n(-c4ccccc4)c(=O)n31)C(C)(C)O2` (configuration not stated), the inhibition in data set [1] amounted to 55%.
With `CNc1ccc2c(c1)OC(C)(C)C1=CCn3c(=O)n(-c4ccccc4)c(=O)n3C12` (configuration not stated), the inhibition in data set [1] came out at 52%.
In the case of `CC1(C)Oc2cc(O)ccc2C2C1=CCn1c(=O)n(C3CCCCC3)c(=O)n12` (configuration not stated), the inhibition in data set [1] came to 63%. Besides, in data set [2], the viability at 24 h, 10 µM was 117%.
On to `COc1ccc(-n2c(=O)n3n(c2=O)C2C(=CC3)C(C)(C)Oc3cc(O)ccc32)cc1` (configuration not stated), for which the inhibition in data set [1] is 89%; in data set [4], 44%. Besides, the viability at 24 h, 10 µM in data set [2] came to 127%.
As to `CC1(C)Oc2ccccc2C2C1=CCn1c(=O)n(-c3ccccc3)c(=O)n12` (configuration not stated), the inhibition in data set [1] amounted to 83%.
The same measure, in the same setting: to `COc1ccc2c(c1O)OC(C)(C)C1=CCn3c(=O)n(-c4ccccc4)c(=O)n3C12` (configuration not stated) belongs 26%; to `CC1(C)Oc2cc(F)ccc2C2C1=CCn1c(=O)n(-c3ccccc3)c(=O)n12` (configuration not stated), 79%; to `COc1cc2c(cc1OC)C1C(=CCn3c(=O)n(-c4ccccc4)c(=O)n31)C(C)(C)O2` (configuration not stated), 44%.
As for `CCCN1CCC2(CC1)Oc1cc(O)ccc1C1C2=CCn2c(=O)n(-c3ccccc3)c(=O)n21` (configuration not stated), the inhibition in data set [1] was determined as 47%.
